Key:
MS2 coat protein [1] = experiment: apparent Kd, MS2 coat protein; higher = weaker binding; RNA-MaP array
How it was run: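 Apparent Kd values come from the median of binding-curve fits to single clusters. To obtain them, designed RNAs transcribed on an Illumina sequencing chip from sequenced DNA templates were incubated at room temperature with fluorescently labeled MS2 coat protein at 1.5 nM to 3 μM, with or without input ligand, for 0.8–1.5 h at the lowest and 10–20 min at the highest concentrations. Designs measured on fewer than 10 clusters were excluded.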

MS2 coat protein [2] = experiment: apparent Kd, MS2 coat protein; higher = weaker binding; RNA-MaP array; FMN 200 µM where present; conditions: designed as: OFF switch for flavin mononucleotide
How it was run: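 Designs on Illumina sequencing-chip clusters, transcribed by stalled E. coli RNA polymerase, were exposed to SNAP-549-labelled MS2 coat protein in doubling steps from 0.7 or 1.5 nM up to 3 µM, without and then with constant ligand. The buffer held 100 mM Tris-HCl pH 7.5, 80 mM KCl, 4 mM MgCl2, BSA, DTT, yeast tRNA and Tween-20. Apparent Kd values are medians of filtered per-cluster binding-curve fits to green signal normalised to red-channel RNA signal and control-cluster median Fmax.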

[3] = designed as: OFF switch for flavin mononucleotide, no ligand
[4] = ligand present: flavin mononucleotide, designed as: OFF switch for flavin mononucleotide
[5] = designed as: ON switch for flavin mononucleotide, no ligand
[6] = ligand present: flavin mononucleotide, designed as: ON switch for flavin mononucleotide
[7] = designed as: ON switch for theophylline, no ligand
[8] = ligand present: theophylline, designed as: ON switch for theophylline

Sequence | apparent Kd (MS2 coat protein [1]; [3]) [nM] | apparent Kd (MS2 coat protein [1]; [4]) [nM] | apparent Kd (MS2 coat protein [1]; [5]) [nM] | apparent Kd (MS2 coat protein [1]; [6]) [nM] | further results
UAUUAACAAGGAUAUACAUGAGGAUCACCCAUGUGAAACUAUUUUAUAAUAACAACAAGUAGAAGGAGUUAAAA | 13.2 | 10.8 |  |  | 
UAAUCGUAGGCGGCCGCCACUUUUUGGUAGUGUCCAUUGUACACUCACAUGAGGAUCACCCAUGUAAGGACCGGGCCCGCAUCAG |  |  |  |  | apparent Kd (MS2 coat protein [1]; designed as: OFF switch for tryptophan, no ligand): 17 nM; apparent Kd (MS2 coat protein [1]; ligand present: tryptophan, designed as: OFF switch for tryptophan): 16.7 nM
GUAUGGCUCGAGGAUAUGUACGUAGGAGACUAGACAGAAGGCGAUACAUGAGGAUCACCCAUGUCCUAUUAACC | 188 | 129 |  |  | 
UAAAUCGAAGGAUAUACAUGUACAAGUAUCCGUCAAAGAGCACAUGAGGAUCACCCAUGUAGAAGGUCGACUAA | 19.2 | 57.6 |  |  | 
UCAGAAAGAUAGGACCUACAUGAGGAUCACCCAUGUUGCUGUAGAAGGUGCCGUGCCAUCGUGAGCAAGGAUAUACCGAUAUGG | 22.6 | 15.8 |  |  | 
UUCUUACAUGAGGAUCACCCAUGUUCUGAUAGAGCAGGAUAUGAUGGUUAGAAGUAGAAAUCAGAAGGGCUCCAUG |  |  | 100 | 19.8 | 
AUGCAUCUAGGAUAUGCGGUGAUUUACAUGAGGAUCACCCAUGUAGACCACCGGUCUAGAGCAGAAGGAGAUGUGG | 5.17 | 5.54 |  |  | 
GGGACCGCAGCGUCAUACAUGAGGAUCACCCAUGUUUUACUAAGAAGGAUUAGGAAAGUAAGCUAAUAGGAUAUUACAAGGACA | 22.4 | 15.6 |  |  | 
ACGAAUCCCGUUCCGUGAGGACAUGAGGAUCACCCAUGUUGCAGAAGGGCCGAGCGGAUGGCGAGGCAGGAUAUGCCACAGAUC | 27.6 | 105 |  |  | 
AAAUAUCAGUAGAAGGGCAUUUAAUCGAGACAUGCAGGAUAUACCAAUAACAGAUAAUUCUACAUGAGGAUCACCCAUGUACAG |  |  | 12.7 | 9.19 | 
GACGGCUCUAAGGAGGAUAUGGGAAUCAGCACAUGAGGAUCACCCAUGUAAAUGCCUCGGCUGAACCAGAAGGCCUUGGUCAGGAC |  |  | 380 | 269 | 
CUAUCACAUGAGGAUCACCCAUGUAUGAUAAUCAUAGGAUAUAGUGCCAGCCAUAAUUUACUAGAAGGAUGUUUCU |  |  | 11.7 | 10.1 | 
GGUCCCAUGCGACAGGAUAUUGGAUGCAGCACAUGAGGAUCACCCAUGUAUACAGUUAUGGAUAACAAGAAGGGUCGCUUUGCAUA |  |  | 45.3 | 15.2 | 
GAAUUAUGACGUGAUACCAGUGGUCAAUACUGGGAACUUAACAUGAGGAUCACCCAUGUCCACCCUUGGCAGCACGCUGACAAUC |  |  |  |  | apparent Kd (MS2 coat protein [1]; designed as: OFF switch for theophylline, no ligand): 94 nM; apparent Kd (MS2 coat protein [1]; ligand present: theophylline, designed as: OFF switch for theophylline): 236 nM
GGAAGCCGCUAGAAGGAAUAGCACGGGUGCUAAUUAGGAUAUAGUGUCCCAGCACAUGAGGAUCACCCAUGUAUAACACGAUCC |  |  | 20.1 | 16.9 | 
CGAUAUGAGGUCGAUACCAGCAGCUUCAAGCACAUGAGGAUCACCCAUGUCCAUUUUACUUGCCCUUGGCAGCGACUUUGGAAAC |  |  |  |  | apparent Kd (MS2 coat protein [1]; [7]): 39.4 nM; apparent Kd (MS2 coat protein [1]; [8]): 13.8 nM
AUAAAAGCCACAUGAGGAUCACCCAUGUAGCAGGAAGCCAGCAAGGAUAUCGCAACAGGAGGGAUCGAGAAGGAGCGUAACUAA |  |  | 23.7 | 18.2 | 
AUGCAACAUGAGGAUCACCCAUGUGGUGAUACCAGUCGACAAGUAGACCCUUGGCAGCACAGCCGAUAUCGAGAGAGAUUUUUGG |  |  |  |  | apparent Kd (MS2 coat protein [1]; [7]): 487 nM; apparent Kd (MS2 coat protein [1]; [8]): 650 nM
AGAUAAUCUUGGGAUUUCGUACAUGAGGAUCACCCAUGUCCAGAGGAUAUGCAUAGACAGGCAUCGCAGAAGGCUGGUGAACAG |  |  | 35.4 | 27.6 | 
UUAACAUGAGGAUCACCCAUGUGAAGCCGGCGAUGAAUAGUACAGGAUAUCGAAUACCGCCUAGACGAGAAGGGUAUCAAUCGG |  |  | 14.2 | 12.7 | 
GCGCCAUCGUGAGAUGGCGUACCAACAUGAGGAUCACCCAUGUAGGAUAUCGAUUGCUUUGCAGUCGAGAAGGGCAUGAUAAGU |  |  |  |  | apparent Kd (MS2 coat protein [2]; no ligand): 22 nM; apparent Kd (MS2 coat protein [2]; ligand present: flavin mononucleotide): 28.4 nM
